Tested on: Fibroblast
Experiment: Multiplex assay against human fibroblast
Assay type: toxicity, cell-based
Outline: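 Tubulin, mitochondrial-mass and membrane-permeability phenotypes are per cents of healthy-nucleus cells. Cells were gated by CellPathfinder machine learning into Hoechst high-intensity objects or normal cells, normal cells into healthy, pyknosed or fragmented nuclei, and pyknosed cells into mitotic or apoptotic. Before that, live cells stained at seeding with Hoechst33342, BioTracker Green Microtubule Cytoskeleton Dye, MitoTracker Red and Annexin V Alexa Fluor 680 were imaged on a CQ1 microscope at 37°C and 5% CO2 after compound addition.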

[1] = 12 h, 1 µM, compound concentration 1 uM, replicate 1
[2] = 12 h, 1 µM, compound concentration 1 uM, replicate 2
[3] = 12 h, 10 µM, compound concentration 10 uM, replicate 1
[4] = 12 h, 10 µM, compound concentration 10 uM, replicate 2
[5] = 24 h, 1 µM, compound concentration 1 uM, replicate 1
[6] = 24 h, 1 µM, compound concentration 1 uM, replicate 2
[7] = 24 h, 10 µM, compound concentration 10 uM, replicate 1
[8] = 24 h, 10 µM, compound concentration 10 uM, replicate 2
[9] = 48 h, 1 µM, compound concentration 1 uM, replicate 1
[10] = 48 h, 1 µM, compound concentration 1 uM, replicate 2
[11] = 48 h, 10 µM, compound concentration 10 uM, replicate 1
[12] = 48 h, 10 µM, compound concentration 10 uM, replicate 2

CN1CCN(c2ccc(Nc3c4ccccc4nc4ccccc34)cc2)CC1.Cl.Cl.O
Population Apoptotic (%) [1]: 47% | Population Fragmented Nuclei (%) [1]: 15% | Population Healthy Nuclei (%) [1]: 69% | Population Hoechst High Intensity Objects (%) [1]: 1% | Population Membrane Permeable-Phenotype (%) [1]: 0% | Population Mitochondria Different-Phenotype (%) [1]: 3% | Population Mitotic Cells (%) [1]: 52% | Population Normal (%) [1]: 98% | Population Pyknosed Nuclei (%) [1]: 14% | Population Tubulin-Different-Phenotype (%) [1]: 23% | Total Cell Count [1]: 135 | Population Apoptotic (%) [2]: 44% | Population Fragmented Nuclei (%) [2]: 28% | Population Healthy Nuclei (%) [2]: 56% | Population Membrane Permeable-Phenotype (%) [2]: 5% | Population Mitochondria Different-Phenotype (%) [2]: 5% | Population Mitotic Cells (%) [2]: 56% | Population Pyknosed Nuclei (%) [2]: 15% | Population Tubulin-Different-Phenotype (%) [2]: 34% | Total Cell Count [2]: 160 | Population Apoptotic (%) [3]: 91% | Population Fragmented Nuclei (%) [3]: 42% | Population Healthy Nuclei (%) [3]: 49% | Population Hoechst High Intensity Objects (%) [3]: 8% | Population Membrane Permeable-Phenotype (%) [3]: 0% | Population Mitochondria Different-Phenotype (%) [3]: 47% | Population Mitotic Cells (%) [3]: 8% | Population Normal (%) [3]: 91% | Population Pyknosed Nuclei (%) [3]: 8% | Population Tubulin-Different-Phenotype (%) [3]: 90% | Total Cell Count [3]: 158 | Population Apoptotic (%) [4]: 66% | Population Fragmented Nuclei (%) [4]: 65% | Population Healthy Nuclei (%) [4]: 29% | Population Hoechst High Intensity Objects (%) [4]: 16% | Population Membrane Permeable-Phenotype (%) [4]: 4% | Population Mitochondria Different-Phenotype (%) [4]: 13% | Population Mitotic Cells (%) [4]: 33% | Population Normal (%) [4]: 83% | Population Pyknosed Nuclei (%) [4]: 4% | Population Tubulin-Different-Phenotype (%) [4]: 79% | Total Cell Count [4]: 177 | Population Apoptotic (%) [5]: 70% | Population Fragmented Nuclei (%) [5]: 21% | Population Healthy Nuclei (%) [5]: 65% | Population Hoechst High Intensity Objects (%) [5]: 0% | Population Membrane Permeable-Phenotype (%) [5]: 0% | Population Mitochondria Different-Phenotype (%) [5]: 2% | Population Mitotic Cells (%) [5]: 29% | Population Normal (%) [5]: 99% | Population Pyknosed Nuclei (%) [5]: 12% | Population Tubulin-Different-Phenotype (%) [5]: 12% | Total Cell Count [5]: 139 | Population Apoptotic (%) [6]: 60% | Population Fragmented Nuclei (%) [6]: 29% | Population Healthy Nuclei (%) [6]: 57% | Population Membrane Permeable-Phenotype (%) [6]: 3% | Population Mitochondria Different-Phenotype (%) [6]: 7% | Population Mitotic Cells (%) [6]: 40% | Population Normal (%) [6]: 100% | Population Tubulin-Different-Phenotype (%) [6]: 39% | Total Cell Count [6]: 155 | Population Apoptotic (%) [7]: 77% | Population Fragmented Nuclei (%) [7]: 47% | Population Healthy Nuclei (%) [7]: 39% | Population Hoechst High Intensity Objects (%) [7]: 16% | Population Membrane Permeable-Phenotype (%) [7]: 1% | Population Mitochondria Different-Phenotype (%) [7]: 66% | Population Mitotic Cells (%) [7]: 22% | Population Normal (%) [7]: 83% | Population Pyknosed Nuclei (%) [7]: 12% | Population Tubulin-Different-Phenotype (%) [7]: 94% | Total Cell Count [7]: 206 | Population Apoptotic (%) [8]: 60% | Population Fragmented Nuclei (%) [8]: 69% | Population Healthy Nuclei (%) [8]: 27% | Population Hoechst High Intensity Objects (%) [8]: 21% | Population Membrane Permeable-Phenotype (%) [8]: 6% | Population Mitochondria Different-Phenotype (%) [8]: 34% | Population Mitotic Cells (%) [8]: 40% | Population Normal (%) [8]: 78% | Population Pyknosed Nuclei (%) [8]: 3% | Population Tubulin-Different-Phenotype (%) [8]: 84% | Total Cell Count [8]: 205 | Population Apoptotic (%) [9]: 66% | Population Fragmented Nuclei (%) [9]: 23% | Population Healthy Nuclei (%) [9]: 70% | Population Hoechst High Intensity Objects (%) [9]: 1% | Population Membrane Permeable-Phenotype (%) [9]: 0% | Population Mitochondria Different-Phenotype (%) [9]: 4% | Population Mitotic Cells (%) [9]: 33% | Population Normal (%) [9]: 98% | Population Pyknosed Nuclei (%) [9]: 6% | Population Tubulin-Different-Phenotype (%) [9]: 26% | Total Cell Count [9]: 144 | Population Apoptotic (%) [10]: 55% | Population Fragmented Nuclei (%) [10]: 25% | Population Healthy Nuclei (%) [10]: 68% | Population Membrane Permeable-Phenotype (%) [10]: 1% | Population Mitotic Cells (%) [10]: 44% | Population Pyknosed Nuclei (%) [10]: 5% | Total Cell Count [10]: 157 | Population Apoptotic (%) [11]: 68% | Population Fragmented Nuclei (%) [11]: 71% | Population Healthy Nuclei (%) [11]: 15% | Population Hoechst High Intensity Objects (%) [11]: 45% | Population Membrane Permeable-Phenotype (%) [11]: 15% | Population Mitochondria Different-Phenotype (%) [11]: 30% | Population Mitotic Cells (%) [11]: 31% | Population Normal (%) [11]: 54% | Population Pyknosed Nuclei (%) [11]: 12% | Population Tubulin-Different-Phenotype (%) [11]: 25% | Total Cell Count [11]: 235 | Population Apoptotic (%) [12]: 0% | Population Fragmented Nuclei (%) [12]: 88% | Population Healthy Nuclei (%) [12]: 11% | Population Hoechst High Intensity Objects (%) [12]: 38% | Population Membrane Permeable-Phenotype (%) [12]: 25% | Population Mitochondria Different-Phenotype (%) [12]: 12% | Population Mitotic Cells (%) [12]: 0% | Population Normal (%) [12]: 61% | Population Pyknosed Nuclei (%) [12]: 0% | Population Tubulin-Different-Phenotype (%) [12]: 56% | Total Cell Count [12]: 236

Reference: ChEMBL document CHEMBL5058577, “EUbOPEN Chemogenomics Library 2 (Multiplex)” (2022)
